Experimental data gathered from unrelated publications.
Compare with care: the assays were run in different laboratories.
DPP4: Dipeptidyl peptidase 4 (DPP4, Homo sapiens, UniProt P27487)
CYP2C9: Cytochrome P450 2C9 (CYP2C9, Homo sapiens, UniProt P11712)
SLC22A13: SLC22A13 (Homo sapiens, UniProt Q9Y226)

| Structure (SMILES) | target | assay | system | setting | IC50 |
| --- | --- | --- | --- | --- | --- |
| Cn1c(=O)cc(N2CCC(N)CC2)n(Cc2nc3ccccc3c(=O)n2-c2ccccc2)c1=O | DPP4 | enzyme activity, inhibitor |  |  | > 100 µM |
| N#C[C@@]12C[C@@H]1[C@@H](n1cnc3c(N[C@@H](C4CCC4)C4CC4)nc(I)nc31)[C@H](O)[C@@H]2O | CYP2C9 | enzyme activity, inhibitor |  |  | 8.64 µM |
| Cn1c(=O)c2c(ncn2C)n(C)c1=O | SLC22A13 | transporter uptake, inhibitor, radiometric |  | oocytes | > 2000 µM |
| CC[C@@](N)(c1cnc(C(F)(F)F)c(Cl)c1)c1c2ncn(C3CC3)c(=O)c2nn1C | Cytochrome P450 2C8 (CYP2C8, Homo sapiens, UniProt P10632) | enzyme activity, inhibitor | human, liver microsomes | pH 7.4 | > 20 µM |
| Cc1ccc(-n2c(Cn3c(N4CCC(N)CC4)cc(=O)n(C)c3=O)nc3ccccc3c2=O)cc1 | DPP4 | enzyme activity, inhibitor |  |  | > 100 µM |
| CCCCNC(=O)N[C@H]1CSCc2cc(CSCCNC(=O)CN3CCN(CC(=O)O)CCN(CC(=O)O)CC3)cc(c2)CSC[C@@H](C(=O)O)NC(=O)[C@H](Cc2ccccc2)NC(=O)[C@H](CCC(N)=O)NC(=O)[C@H]([C@@H](C)O)NC(=O)[C@@H]2CCCN2C(=O)[C@@H]2CCCN2C1=O | Prolyl endopeptidase FAP (FAP, Homo sapiens, UniProt Q12884) | ligand displacement, radioligand |  |  | 0.0317 µM |
| Nc1ncnc2c1ncn2[C@@H]1O[C@H](CO)[C@@H](O)[C@H]1O | SLC22A13 | transporter uptake, inhibitor, radiometric |  | oocytes | > 5000 µM |
| COc1cc(O)c2c(c1)C(=O)c1cc(C)cc(O)c1C2=O | CYP2C9 | enzyme activity, inhibitor | human, liver microsomes | pH 7.4 | 7.44 µM |
| CC(=O)N[C@H]1Cc2ccc(cc2)OC/C=C/C[C@@H](C(=O)N[C@@H](CCCNC(=N)N)C(=O)c2nc3ccccc3s2)NC(=O)[C@H](CC(C)C)NC1=O | Hepatocyte growth factor activator serine protease (Homo sapiens, UniProt Q04756) | enzyme activity, inhibitor, fluorescence |  | with preincubation | 0.053 µM |
| Cn1c(=O)cc(N2CCC(N)CC2)n(Cc2nc3ccccc3c(=O)n2-c2cccc(C(F)(F)F)c2)c1=O | DPP4 | enzyme activity, inhibitor |  |  | 58.1 µM |
| CC1(CN)CCN(c2cnc3c(Sc4ccncc4Cl)n[nH]c3n2)CC1 | Tyrosine-protein phosphatase non-receptor type 6 (PTPN6, Homo sapiens, UniProt P29350) | enzyme activity, inhibitor |  |  | > 100 µM |
| Cn1c(=O)cc(N2CCC(N)CC2)n(Cc2nc3ccc(Br)cc3c(=O)n2-c2ccc(F)cc2)c1=O | DPP4 | enzyme activity, inhibitor |  |  | 44.4 µM |
| Cn1nc2c(=O)n(C3CC3)ccc2c1[C@](O)(c1cnc(C(F)(F)F)c(Cl)c1)C(F)(F)F | CYP2C9 | enzyme activity, inhibitor | human, liver microsomes | pH 7.4 | > 20 µM |
| Cn1c(=O)cc(N2CCC(N)CC2)n(Cc2nc3ccccc3c(=O)n2-c2ccc(F)cc2)c1=O | DPP4 | enzyme activity, inhibitor |  |  | 63.4 µM |
| CN(C)c1ncnc2c1ncn2[C@@H]1O[C@H](CCl)[C@@H](NC(=O)[C@@H](CSC(c2ccccc2)c2ccccc2)NC(=O)OC(C)(C)C)[C@H]1O | Aminopeptidase N (ANPEP, Homo sapiens, UniProt P15144) | enzyme activity, inhibitor, fluorescence |  |  | > 100 µM |
